Data from ChEMBL document CHEMBL3272251, “Synthesis of 5-substituted uracil derivatives” (1976).

Assays:
Type in all cases: functional
Staphylococcus aureus [1] = assay: Antibacterial activity against Staphylococcus aureus assessed as bacterial growth at 1 mM after 20 hrs by turbidometry relative to control
In short: (§1)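 Broth culture of E. coli B or Staph. aureus at inhibitor concentration 1 × 10^-3 M. Inoculum was 2% of stock culture added to each inhibitor solution. After 20 hr incubation at 37°C, turbidity was read at 500 nm and compared with controls.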

Escherichia coli [2] = assay: Antibacterial activity against Escherichia coli B assessed as bacterial growth at 1 mM after 20 hrs by turbidometry relative to control; in short: as §1
Staphylococcus aureus [3] = assay: Antibacterial activity against Staphylococcus aureus assessed as bacterial growth at 0.1 mM after 20 hrs by turbidometry relative to control
In short: (§2)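 Tested at 1 × 10^-4 M in broth culture, a lower level chosen for limited solubility. Each inhibitor solution received a 2% inoculum of E. coli B or Staph. aureus stock culture. Incubated 20 hr at 37°C, then growth read as turbidity at 500 nm against untreated controls.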

Escherichia coli [4] = assay: Antibacterial activity against Escherichia coli B assessed as bacterial growth at 0.1 mM after 20 hrs by turbidometry relative to control; in short: as §2

For `Nc1nc(-c2c[nH]c(=O)[nH]c2=O)cs1`, the Activity (Staphylococcus aureus [1]) was 90% and the Activity (Escherichia coli [2]) was 90%.

With `O=C(CO)c1c[nH]c(=O)[nH]c1=O` the Activity (Staphylococcus aureus [1]) was 90% and the Activity (Escherichia coli [2]) was 90%.

With `C[N+](C)(C)CC(=O)c1c[nH]c(=O)[nH]c1=O.[Br-]` the Activity (Staphylococcus aureus [1]) was 90% and the Activity (Escherichia coli [2]) was 90%.

`O=c1[nH]cc(-c2c[nH]cn2)c(=O)[nH]1` was tested, and the Activity (Staphylococcus aureus [3]) was 90% and the Activity (Escherichia coli [4]) was 90%.

Work on `O=C(O)/C=C/c1c[nH]c(=O)[nH]c1=O` yielded an Activity (Staphylococcus aureus [3]) of 90% and an Activity (Escherichia coli [4]) of 90%.

Compound `O=c1[nH]cc(-c2ncc[nH]2)c(=O)[nH]1` has an Activity (Staphylococcus aureus [3]) of 90% and an Activity (Escherichia coli [4]) of 90%.
